Experimental data as given in the RNAGym collection of RNA variant scans (doi:10.1126/science.aae0568).
This sample holds only a part of the variants without activity.

B1: tRNA (parent)
chain: GUUCCGUUGGCGUAAUGGUAACGCGUCUCCCUCCUAAGGAGAAGACUGCGGGUUCGAGUCCCGUACGGAACG

Variants of: B1
Assay: yeast fitness relative to wild type (ratio to wild type); higher = fitter; tRNA-Arg(CCU), competitive growth, 37 C, YPD
Summary of the method: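 Start and end populations of a pooled competition were compared by 100-nucleotide paired-end sequencing of gene amplicons. The Saccharomyces cerevisiae strains carried tRNA-Arg(CCU) gene variants at the native genomic locus, synthesised with a 3% per-site mutation rate at 69 sites, and competed in YPD at 37°C for 24 hours in six parallel replicates. Darwinian fitness relative to wild type was based on the change in genotype frequencies. Genotypes required ≥ 100 starting reads, and estimates < 0.5 were set to 0.5.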

Row | Variant | yeast fitness
1 | C4A G6A G67U | ≤ 0.5
2 | U3A U54C | 0.777
3 | U19A C27U A65U | 0.717
4 | U16G C29U C30U | ≤ 0.5
5 | U35C U54C | 0.696
6 | C27U G48A | 1.1
7 | C30G G48A U53C | ≤ 0.5
8 | A37G U47A C55A G58C | ≤ 0.5
9 | U7C G12A C31U G52A | ≤ 0.5
10 | U53G A65U | 0.635
11 | U8A U13A | 0.606
12 | C5G C27G C46G A65G | ≤ 0.5
13 | C11U U32A A70C | 0.614
14 | A15G G63A | 0.926
15 | U3G U7C G18A C30G G41U C49G | ≤ 0.5
16 | C5A G52A G56A G58C | ≤ 0.5
17 | C11A A21U C34A | ≤ 0.5
18 | U2C U16A U32A A37U C62A | ≤ 0.5
19 | C4U C22U C55G | ≤ 0.5
20 | G48C G68C | 0.789
21 | C4U C5A C66U | 0.61
22 | C5U C11A C66G | 0.613
23 | G12C A20C C31G A65G | 0.527
24 | C11U A42G C62G A69U | ≤ 0.5

Row | Variant | yeast fitness
25 | G6A C62A A70C | 0.636
26 | U2C C46U U64A | 0.688
27 | A20C C29U U32A | ≤ 0.5
28 | C31G G38A G52A C61A G63A | ≤ 0.5
29 | C11U A21C A36G | ≤ 0.5
30 | A20G U54C A70C | 0.578
31 | U2C C4U C34A G58A | ≤ 0.5
32 | C30A A43U C61U | 0.602
33 | G9A C30G C31G A43G A65G | ≤ 0.5
34 | G9A C29A A37G | 0.513
35 | A15C U26A C31G U32A G63A | ≤ 0.5
36 | A21G C49U | 0.994
37 | U7A G9C G12A G17C G48A | ≤ 0.5
38 | C11A A42C C62A | ≤ 0.5
39 | C4A A36G C55A C61U | ≤ 0.5
40 | C11A U47A A70C | ≤ 0.5
41 | A20G G41C A70U | 0.622
42 | C27A C31U C60G | ≤ 0.5
43 | C24G A45U U54A | ≤ 0.5
44 | C22G G48C A69C | 0.589
45 | A15C A36U A65C | 0.54
46 | A15G A42C G51C G67C | ≤ 0.5
47 | C33G A40G G51C C61U | ≤ 0.5
48 | U8C C49G | 1.01

Row | Variant | yeast fitness
49 | G12A A40U G52C C60G | ≤ 0.5
50 | G6A C27U | 0.785
51 | A14U U47A A69G | 0.66
52 | C4A C5U C29G C33U U59G A69C | 0.533
53 | C30U C34G A40C C49G | ≤ 0.5
54 | C34G U53C C55G | ≤ 0.5
55 | A15C G38A C49A | ≤ 0.5
56 | A21G C46U | 0.97
57 | G10C A20U A57U | ≤ 0.5
58 | U2G G6A G12A C27U A36U C60G | ≤ 0.5
59 | G25A U28G G58A C66G | 0.61
60 | A20G C22G C27G C30U C31G G51C | ≤ 0.5
61 | U3C G9A A69U | 0.882
62 | C5G U32A A70U | ≤ 0.5
63 | G6A C62U C66A | 0.548
64 | U35C A45C | 0.862
65 | A15G C30G C31A C66U | ≤ 0.5
66 | G39U A45C | 0.851
67 | C34U G41C C60U | ≤ 0.5
68 | G52C U59G | 0.538
69 | C31U A40C G56C | ≤ 0.5
70 | C5U C55A | 0.668
71 | C4U A57U | 0.635
72 | C5A G50A G68C | ≤ 0.5

Row | Variant | yeast fitness
73 | U7A C29A | 0.73
74 | A36C A40G G58C C60A | 0.537
75 | C30A U35C | 0.93
76 | C22A A45C U54C | 0.522
77 | U3C A40U | 0.976
78 | U8G C30A G50C C62U G67U | ≤ 0.5
79 | C5U U16G A20C A21G C30U | ≤ 0.5
80 | G17C C29U | 0.545
81 | A40G C49U | 0.883
82 | G6A A21G C24G A37U | ≤ 0.5
83 | C27G G44C U47C | ≤ 0.5
84 | C5U C24G C62G G68C | ≤ 0.5
85 | U26C C29G A43U | ≤ 0.5
86 | A40C G68C | 0.641
87 | G17A U28C A42C C66U | ≤ 0.5
88 | G10C G12A A36G C46A U47A | ≤ 0.5
89 | C29G A37G A57U | 0.617
90 | G50C G51C | 0.522
91 | U8A U54A C55U G68A A69U | 0.507
92 | G12A C22A A36G A37G | ≤ 0.5
93 | U3A A21C C24G C62G | 0.599
94 | C33A A36C G51A | 0.721
95 | U26A A40U | 0.809
96 | A15C G23C C60U | ≤ 0.5

Row | Variant | yeast fitness
97 | C34G A42U | 0.621
98 | U8C U32G G50A A69U | 0.557
99 | C34G A43U A70C | ≤ 0.5
100 | C34G A37G C62A | ≤ 0.5
101 | G12C C30A G48A C55G | 0.607
102 | U2C U47A C55G | ≤ 0.5
103 | U19A C49A U54G U59A G63C A69G | ≤ 0.5
104 | U7G A14G U35G C46A G63C A65U | ≤ 0.5
105 | U28C C29A A69U | 0.559
106 | A20C G39C | 0.723
107 | C11G A36U A42G A43C C49U A57U A65C | ≤ 0.5
108 | C5A C33G | 0.698
109 | U7A C46A G68U | ≤ 0.5
110 | C11U A69C | 0.905
111 | G58C G67C | 1.17
112 | G6C G52A | 0.683
113 | G9C U54G | 0.605
114 | A36G G68C A70G | ≤ 0.5
115 | C5A A20G C29A G51C G67C | ≤ 0.5
116 | C22G C30G C55A | ≤ 0.5
117 | G9A G17C A43U | ≤ 0.5
118 | C5A A42G G51C | ≤ 0.5
119 | U8A A40U A70C | 0.547
120 | C29G A37U C55G | 0.549

Row | Variant | yeast fitness
121 | U26A C46U G50C U54A | 0.579
122 | U2C U13C G41A C60G C61G C62U | 0.596
123 | G6A U28G C34U | ≤ 0.5
124 | C4G C33U C55A | ≤ 0.5
125 | U8C C30G C31G | 0.58
126 | U2C U35G G52A | ≤ 0.5
127 | A36U C46G C62A | ≤ 0.5
128 | A40C C49G | 0.804
129 | U59G G63C | 0.639
130 | C4A U19G A36C | 0.506
131 | A21C A42U A45U | 0.646
132 | A14G U19A A20G A40U | ≤ 0.5
133 | U16C C29U C34U A57C U64C | ≤ 0.5
134 | C4G U28G | 0.696
135 | G6A G23C C49G U53G A57G C61U | ≤ 0.5
136 | G9C C30G A57U C60G | 0.533
137 | U2G G6A A20G | 0.61
138 | A43G C60G | 0.734
139 | C4G A15C C30A A42C G56A A57U | ≤ 0.5
140 | G23C A37U C46G | ≤ 0.5
141 | C4G U26A A57G | ≤ 0.5
142 | C4A U64A | 0.815
143 | C4U G18A G23C C24G C46G U64G | ≤ 0.5
144 | G12A A20G C24U C27A A70U | ≤ 0.5

Row | Variant | yeast fitness
145 | A14C C49G A70U | ≤ 0.5
146 | A14G C24U C55U G67C | ≤ 0.5
147 | A42U G52A G67U | 0.783
148 | A42C C61G A65U | 0.539
149 | U47G G68C | 0.563
150 | C5U U8C G41C A69U | ≤ 0.5
151 | U2C C5U | 0.98
152 | C4U A42G U47C G58A | ≤ 0.5
153 | U8C C22G C30G | ≤ 0.5
154 | A14U U26A | 0.694
155 | C4A C5U C34U U64G A69U | ≤ 0.5
156 | A45G G50A | 0.857
157 | G10A C33G A70U | ≤ 0.5
158 | G6A C22U C31G | ≤ 0.5
159 | C31A U53G A57G | ≤ 0.5
160 | C24A G44A | 0.7
161 | G10C C29U C31U G63U | ≤ 0.5
162 | U2G U47G G67U | ≤ 0.5
163 | A21U C61A G67A | ≤ 0.5
164 | G56A C60G | 0.681
165 | G10A A43U C60U | ≤ 0.5
166 | G6A C11U A43U C62G C66A A69C | ≤ 0.5
167 | G6A A15C U16C | ≤ 0.5
168 | A45C U54A C66U | ≤ 0.5

Row | Variant | yeast fitness
169 | A15C G23A A42C G48A G50C | ≤ 0.5
170 | C27A G68C | 0.893
171 | C24U A37C G50C A69U | ≤ 0.5
172 | U7A C61A | 0.603
173 | U28C G52A | 0.836
174 | G10C G25A | 0.691
175 | A21C U28A G68A | ≤ 0.5
176 | A14U A15U C49U G56C | ≤ 0.5
177 | A14U A42U C49U C61U C66U | ≤ 0.5
178 | U2C G6C A42G A65U G67A | ≤ 0.5
179 | G10A U35A G56A | 0.617
180 | G25A U26A | 0.839
181 | G6C A40G C60U C61U | 0.513
182 | G9C A21G U64A | ≤ 0.5
183 | U2C G50U | 0.825
184 | A14U U28A G67C | ≤ 0.5
185 | C31A G39C | 0.659
186 | C4U C34G G41C G56C G58A G63C A65U | ≤ 0.5
187 | G25C C27A | 0.678
